Assay results: publication PMC3857970 (European journal of medicinal chemistry, 2012)

tested on: human red blood cells (RBC); assay: Sorbitol accumulation in RBC under high glucose conditions; format: cell-based; conditions: ex vivo high glucose conditions
Procedure, shortened: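 Fasted healthy male donors' heparinised blood; RBC washed three times in isotonic saline at 4 °C, resuspended in Krebs-Ringer bicarbonate pH 7.4 (5% CO2). Duplicates incubated 3 h, 37 °C, 5% CO2, with 5.5 or 55 mM glucose, with test compound at 1.4–20 µM. Cells homogenised in 0.8 M perchloric acid, spun, supernatant adjusted to pH 3.5 with K2CO3; sorbitol measured fluorometrically.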

Row | Compound | effect on sorbitol accumulation (in words)
1 | COc1cc(C(CC(=O)N2CCC(c3c(-c4ccccc4)[nH]c4ccccc34)CC2=O)c2c(-c3ccccc3)[nH]c3ccccc23)cc(OC)c1OC (stereo not drawn) [Compound 3e, 1-(3-(3,4,5-Trimethoxyphenyl)-3-(2-phenyl-1H-indol-3-yl)propanoyl)-4-(2-phenyl-1H-indol-3-yl)piperidin-2-one] | inhibited the sorbitol accumulation
2 | COc1cc(C(CC(=O)N2CCC(c3cn(Cc4ccccc4)c4ccccc34)CC2=O)c2cn(Cc3ccccc3)c3ccccc23)cc(OC)c1OC (stereo not drawn) [Compound 3c, 1-(3-(1-Benzyl-1H-indol-3-yl)-3-(3,4,5-trimethoxyphenyl)propanoyl)-4-(1-benzyl-1H-indol-3-yl)piperidin-2-one] | inhibited the sorbitol accumulation
3 | COc1ccc2[nH]cc(C(CC(=O)N3CCC=CC3=O)c3cc(OC)c(OC)c(OC)c3)c2c1 (stereo not drawn) [Compound 2j, 1-(3-(5-Methoxy-1H-indol-3-yl)-3-(3,4,5-trimethoxyphenyl)propanoyl)-5,6-dihydropyridin-2(1H)-one] | inhibited the sorbitol accumulation

target: recombinant human ALR2 (Homo sapiens, UniProt P15121); assay: ALR2 inhibition assay; format: biochemical; conditions: not given

Row | Compound | IC50 | ALR2 inhibitory activity (in words)
4 | COc1cc(/C=C/C(=O)N2CCC=CC2=O)cc(OC)c1OC [Compound 1, 5,6-Dihydro-1-((E)-3-(3,4,5-trimethoxyphenyl)acryloyl) pyridin-2(1H)-one] | – | moderate activity
5 | O=C1C=CCCN1C(=O)/C=C/C=C/c1ccc2c(c1)OCO2 [Compound 30, 1-((2E,4E)-5-(Benzo[d][1,3]dioxol-5-yl)penta-2,4-dienoyl)-5,6-dihydropyridin-2(1H)-one] | 500 µM | –
6 | O=C1C=CCCN1C(=O)/C=C/c1ccc2c(c1)OCO2 [Compound 16, (E)-1-(3-(Benzo[d][1,3]dioxol-5-yl)acryloyl)-5,6-dihydropyridin-2(1H)-one] | > 500 µM | –
7 | COc1cc(C(CC(=O)N2CCC=CC2=O)c2c[nH]c3ccccc23)cc(OC)c1OC (stereo not drawn) [Compound 2a, 1-(3-(1H-Indol-3-yl)-3-(3,4,5-trimethoxyphenyl)propanoyl)-5,6-dihydropyridin-2(1H)-one] | > 500 µM | –
8 | O=C1C=CCCN1C(=O)/C=C/c1ccc2ccccc2c1 [Compound 18, (E)-1-(3-(Naphthalen-2-yl)acryloyl)-5,6-dihydropyridin-2(1H)-one] | 350 µM | –
9 | O=C1C=CCCN1C(=O)/C=C/c1cccc(C(F)(F)F)c1 [Compound 13, (E)-1-(3-(3-(Trifluoromethyl)phenyl)acryloyl)-5,6-dihydropyridin] | 400 µM | –
10 | O=C1C=CCCN1C(=O)/C=C/c1ccc(Cl)cc1 [Compound 17, (E)-1-(3-(4-Chlorophenyl)acryloyl)-5,6-dihydropyridin-2(1H)-one] | > 500 µM | –
11 | COc1cc(C(CC(=O)N2CCC=CC2=O)c2c[nH]c3ccc(I)cc23)cc(OC)c1OC (stereo not drawn) [Compound 2f, 1-(3-(5-Iodo-1H-indol-3-yl)-3-(3,4,5-trimethoxyphenyl)propanoyl)-5,6-dihydropyridin-2(1H)-one] | > 500 µM | –
12 | COc1cc(C(CC(=O)O)c2c(C)[nH]c3ccccc23)cc(OC)c1OC (stereo not drawn) [Compound 4, 3-(3,4,5-Trimethoxyphenyl)-3-(2-methyl-1H-indol-3-yl) propanoic acid] | 72 µM | –
13 | COc1cc(/C=C/C(=O)N2CCCCC2)cc(OC)c1OC [Compound 33, (E)-1-(Piperidin-1-yl)-3-(3,4,5-trimethoxyphenyl) prop-2-en-1-one] | > 500 µM | –
14 | O=C1C=CCCN1C(=O)/C=C/c1cccc(Oc2ccccc2)c1 [Compound 20, (E)-1-(3-(3-Phenoxyphenyl)acryloyl)-5,6-dihydropyridin-2(1H)-one] | > 500 µM | –
15 | COc1ccc(OC)c(/C=C/C(=O)N2CCC=CC2=O)c1 [Compound 14, (E)-1-(3-(2,5-Dimethoxyphenyl)acryloyl)-5,6-dihydropyridin-2(1H)-one] | > 500 µM | –
16 | COc1cc(/C=C/C(=O)N2CCCC2=O)cc(OC)c1OC [Compound 34, (E)-1-(3-(3,4,5-Trimethoxyphenyl)acryloyl)pyrrolidin-2-one] | > 500 µM | –
17 | COc1cc(C(CC(=O)N2CCC=CC2=O)c2cn(C)c3ccccc23)cc(OC)c1OC (stereo not drawn) [Compound 2b, 1-(3-(3,4,5-Trimethoxyphenyl)-3-(1-methyl-1H-indol-3-yl)propanoyl)-5,6-dihydropyridin-2(1H)-one] | 100 µM | –
18 | COC(=O)/C=C/c1cc(OC)c(OC)c(OC)c1 [Compound 5, (E)-Methyl 3-(3,4,5-trimethoxyphenyl)acrylate] | > 500 µM | –
19 | COc1cc(/C=C/C(=O)n2c(=O)oc3ccccc32)cc(OC)c1OC [Compound 35, (E)-3-(3-(3,4,5-Trimethoxyphenyl)acryloyl)benzo[d]oxazol-2(3H)-one] | > 500 µM | –
20 | O=C1C=CCCN1C(=O)/C=C/c1cccs1 [Compound 22, (E)-1-(3-(Thiophen-2-yl)acryloyl)-5,6-dihydropyridin-2(1H)-one] | > 500 µM | –
21 | O=C1C=CCCN1C(=O)C=Cc1ccccc1 [Compound 12, 1-Cinnamoyl-5,6-dihydropyridin-2(1H)-one] | > 500 µM | –

The next lines start with results.

Row | IC50 | Compound | ALR2 inhibitory activity (in words)
22 | > 500 µM | COc1cc(C(CC(=O)N2CCC(c3cn(C)c4ccccc34)CC2=O)c2cn(C)c3ccccc23)cc(OC)c1OC (stereo not drawn) [Compound 3b, 1-(3-(3,4,5-Trimethoxyphenyl)-3-(1-methyl-1H-indol-3-yl)propanoyl)-4-(1-methyl-1H-indol-3-yl)piperidin-2-one] | –
23 | > 500 µM | COc1cc(/C=C/C(=O)N2CCC=C(C(O)c3ccc(C)cc3)C2=O)cc(OC)c1OC (stereo not drawn) [Compound 32i, (E)-3-(Hydroxy(p-tolyl)methyl)-1-(3-(3,4,5-trimethoxyphenyl)acryloyl)-5,6-dihydropyridin-2(1H)-one] | –
24 | > 500 µM | COc1cc(/C=C/C(=O)N2CCC=C(C(O)c3ccc4ccccc4c3)C2=O)cc(OC)c1OC (stereo not drawn) [Compound 32h, (E)-3-(Hydroxy(naphthalen-2-yl)methyl)-1-(3-(3,4,5-trimethoxyphenyl)acryloyl)-5,6-dihydropyridin-2(1H)-one] | –
25 | > 500 µM | COc1cc(/C=C/C(=O)N2CCC=C(C(O)c3ccccn3)C2=O)cc(OC)c1OC (stereo not drawn) [Compound 32f, (E)-3-(Hydroxy(pyridin-2-yl)methyl)-1-(3-(3,4,5-trimethoxyphenyl)acryloyl)-5,6-dihydropyridin-2(1H)-one] | –
26 | > 500 µM | COc1cc(/C=C/C(=O)N2CCC=C(C(O)c3ccc(F)cc3)C2=O)cc(OC)c1OC (stereo not drawn) [Compound 32b, (E)-3-((4-Fluorophenyl)(hydroxy)methyl)-1-(3-(3,4,5-trimethoxyphenyl)acryloyl)-5,6-dihydropyridin-2(1H)-one] | –
27 | > 500 µM | COc1cc(/C=C/C(=O)N2CCC=C(C(O)c3ccc(C#N)cc3)C2=O)cc(OC)c1OC (stereo not drawn) [Compound 32e, (E)-4-(Hydroxy(2-oxo-1-(3-(3,4,5-trimethoxyphenyl)acryloyl)-1,2,5,6-tetrahydropyridin-3-yl)methyl)benzonitrile] | –
28 | > 500 µM | COc1cc(/C=C/C(=O)N2CCC=C(C(O)c3ccc([N+](=O)[O-])cc3)C2=O)cc(OC)c1OC (stereo not drawn) [Compound 32d, (E)-3-(Hydroxy(4-nitrophenyl)methyl)-1-(3-(3,4,5-trimethoxyphenyl)acryloyl)-5,6-dihydropyridin-2(1H)-one] | –
29 | 80 µM | COc1cc(C(CC(=O)N2CCC(c3c[nH]c4ccccc34)CC2=O)c2c[nH]c3ccccc23)cc(OC)c1OC (stereo not drawn) [Compound 3a, 1-(3-(1H-Indol-3-yl)-3-(3,4,5-trimethoxyphenyl)propanoyl)-4-(1H-indol-3-yl)piperidin-2-one] | –
30 | > 500 µM | COc1cc(/C=C/C(=O)N2CCC=C(C(O)c3ccccc3)C2=O)cc(OC)c1OC (stereo not drawn) [Compound 32j, (E)-3-(Hydroxy(phenyl)methyl)-1-(3-(3,4,5-trimethoxyphenyl)acryloyl)-5,6-dihydropyridin-2(1H)-one] | –
31 | > 500 µM | COc1cc(/C=C/C(=O)N2CCC=C(C(O)c3ccccc3[N+](=O)[O-])C2=O)cc(OC)c1OC (stereo not drawn) [Compound 32c, (E)-3-(Hydroxy(2-nitrophenyl)methyl)-1-(3-(3,4,5-trimethoxyphenyl)acryloyl)-5,6-dihydropyridin-2(1H)-one] | –
32 | > 500 µM | COc1cc(C(CC(=O)N2CCC(c3c[nH]c4ccc(I)cc34)CC2=O)c2c[nH]c3ccc(I)cc23)cc(OC)c1OC (stereo not drawn) [Compound 3f, 1-(3-(5-Iodo-1H-indol-3-yl)-3-(3,4,5-trimethoxyphenyl)propanoyl)-4-(5-iodo-1H-indol-3-yl)piperidin-2-one] | –

same assay, conditions: Michael adducts from N-benzyl / phenyl indoles

Row | enhancement of ALR2 inhibitory activity | Compound
33 | 40 folds | COc1cc(C(CC(=O)N2CCC(c3c(-c4ccccc4)[nH]c4ccccc34)CC2=O)c2c(-c3ccccc3)[nH]c3ccccc23)cc(OC)c1OC (stereo not drawn) [Compound 3e, 1-(3-(3,4,5-Trimethoxyphenyl)-3-(2-phenyl-1H-indol-3-yl)propanoyl)-4-(2-phenyl-1H-indol-3-yl)piperidin-2-one]
34 | 40 folds | COc1cc(C(CC(=O)N2CCC(c3cn(Cc4ccccc4)c4ccccc34)CC2=O)c2cn(Cc3ccccc3)c3ccccc23)cc(OC)c1OC (stereo not drawn) [Compound 3c, 1-(3-(1-Benzyl-1H-indol-3-yl)-3-(3,4,5-trimethoxyphenyl)propanoyl)-4-(1-benzyl-1H-indol-3-yl)piperidin-2-one]

same assay, conditions: average of four experimental values

Row | IC50 | Compound
35 | 350 µM | O=C1C=CCCN1C(=O)/C=C/c1ccc(Br)cc1 [Compound 15, (E)-1-(3-(4-Bromophenyl)acryloyl)-5,6-dihydropyridin-2(1H)-one]
36 | > 500 µM | COc1cc(/C=C/C(=O)N2CCC=C(C(O)c3cccs3)C2=O)cc(OC)c1OC (stereo not drawn) [Compound 32g, (E)-3-(Hydroxy(thiophen-2-yl)methyl)-1-(3-(3,4,5-trimethoxyphenyl)acryloyl)-5,6-dihydropyridin-2(1H)-one]
